Laboratory results reported in ChEMBL document CHEMBL1795275, “Substituted benzoxazinones as potent positive allosteric AMPA receptor modulators: part II” (Bioorg Med Chem Lett, 2011).

Key:
Rattus norvegicus [1] = species on record: Rattus norvegicus; assay: Positive allosteric modulation of AMPA receptor in rat embryonic hippocampal neurons assessed as concentration required to double glutamate-induced steady-state current by patch clamp electrophysiology assay; details: Hippocampus
Rattus norvegicus [2] = species on record: Rattus norvegicus; assay: Positive allosteric modulation of AMPA receptor in rat hippocampal slices assessed as increase of fEPSP-induced current amplitude at 1 uM; format: tissue-based; details: Hippocampus
Method in brief: (§1)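 Field recordings in in vitro hippocampal slices. Result is the percent rise in fEPSP amplitude, measured at the stated compound concentration.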

[3] = Displacement of [3H]-AMPAKINE from AMPA receptor in rat forebrain cell membranes; parameters: species or system Membrane
Rattus norvegicus [4] = species on record: Rattus norvegicus; assay: Positive allosteric modulation of AMPA receptor in rat hippocampal slices assessed as increase of fEPSP-induced current amplitude at 10 uM; format: tissue-based; details: Hippocampus; method in brief: as §1
Rattus norvegicus [5] = species on record: Rattus norvegicus; assay: Positive allosteric modulation of AMPA receptor in rat hippocampal slices assessed as increase of fEPSP-induced current amplitude at 3 uM; format: tissue-based; details: Hippocampus; method in brief: as §1
Rattus norvegicus [6] = species on record: Rattus norvegicus; assay: Positive allosteric modulation of AMPA receptor in rat hippocampal slices assessed as increase of fEPSP-induced current amplitude at 30 uM; format: tissue-based; details: Hippocampus; method in brief: as §1

Row | SMILES | CD (Rattus norvegicus [1]) [µM] | Activity (Rattus norvegicus [2]) [%] | Ki [3] [µM] | Activity (Rattus norvegicus [4]) [%] | Activity (Rattus norvegicus [5]) [%] | Activity (Rattus norvegicus [6]) [%]
1 | O=C1c2cc3c(cc2OCN1CCn1cc(Cl)cn1)C(=O)N1CCCC1O3 (configuration not stated) | 0.0037 | 23 | 0.33 |  |  | 
2 | O=C1c2cc3c(cc2OCN1CCc1cccc(Br)c1)C(=O)N1CCCC1O3 (configuration not stated) | 1.6 |  | 150 |  |  | 
3 | N#CCCCCN1COc2cc3c(cc2C1=O)OC1CCCN1C3=O (configuration not stated) | 0.11 |  | 4.5 | 22 |  | 
4 | Cc1nccn1CCN1COc2cc3c(cc2C1=O)OC1CCCN1C3=O (configuration not stated) | 1.8 |  | 227 |  |  | 
5 | N#CCCCN1COc2cc3c(cc2C1=O)OC1CCCN1C3=O (configuration not stated) | 0.05 |  | 6.8 |  | 11 | 
6 | O=C1c2cc3c(cc2OCN1CCc1ccccc1Cl)C(=O)N1CCCC1O3 (configuration not stated) | 7.1 |  |  |  |  | 
7 | CS(=O)(=O)CCN1COc2cc3c(cc2C1=O)OC1CCCN1C3=O (configuration not stated) | 0.32 |  | 20 |  | 6 | 
8 | O=C1c2cc3c(cc2OCN1CCc1cccc(C(F)(F)F)c1)C(=O)N1CCCC1O3 (configuration not stated) | 0.2 |  | 2.5 |  |  | 1
9 | O=C1c2cc3c(cc2OCN1CCc1ccccn1)C(=O)N1CCCC1O3 (configuration not stated) | 0.6 |  | 130 |  |  | 15
10 | CN(CCN1COc2cc3c(cc2C1=O)OC1CCCN1C3=O)S(C)(=O)=O (configuration not stated) | 0.38 |  | 31 | 8 |  | 
11 | O=C1c2cc3c(cc2OCN1CCc1ccccc1F)C(=O)N1CCCC1O3 (configuration not stated) | 5.4 |  | 36 |  |  | 
12 | O=C1c2cc3c(cc2OCN1CCc1ccc(F)cc1)C(=O)N1CCCC1O3 (configuration not stated) | 1.2 |  |  |  |  | 6
13 | O=C1c2cc3c(cc2OCN1CCn1cc([N+](=O)[O-])cn1)C(=O)N1CCCC1O3 (configuration not stated) | 0.0065 | 29 | 0.24 |  |  | 
14 | O=C1c2cc3c(cc2OCN1CCc1ccc(Cl)cc1)C(=O)N1CCCC1O3 (configuration not stated) | > 40 |  |  |  |  | 
15 | O=C1c2cc3c(cc2OCN1CCn1cnc([N+](=O)[O-])n1)C(=O)N1CCCC1O3 (configuration not stated) | 0.01 |  | 4.2 |  | 14 | 
16 | N#CCCN1COc2cc3c(cc2C1=O)OC1CCCN1C3=O (configuration not stated) | 0.6 |  | 11 | 19 |  | 
17 | O=C1c2cc3c(cc2OC2CCCN12)OCCO3 (configuration not stated) | 2.3 |  |  |  |  | 
18 | O=C1c2cc3c(cc2OCN1CCn1cccn1)C(=O)N1CCCC1O3 (configuration not stated) | 0.064 |  | 5.1 |  | 15 | 
19 | N#CNCCN1COc2cc3c(cc2C1=O)OC1CCCN1C3=O (configuration not stated) | 1.8 |  | 51 | 2 |  | 
20 | O=C1c2cc3c(cc2OCN1CCc1cccc(F)c1)C(=O)N1CCCC1O3 (configuration not stated) | 0.011 |  | 0.5 |  | 16 | 
21 | O=C1c2cc3c(cc2OCN1CCn1ccnn1)C(=O)N1CCCC1O3 (configuration not stated) | 0.16 | 8 | 5.1 |  |  | 
22 | O=C1c2cc3c(cc2OCN1CCc1cccs1)C(=O)N1CCCC1O3 (configuration not stated) | 0.032 |  | 2 |  |  | 
23 | N#CCN1COc2cc3c(cc2C1=O)OC1CCCN1C3=O (configuration not stated) | 0.5 |  | 17 | 10 |  | 
24 | O=C1c2cc3c(cc2OCN1CCc1ccsc1)C(=O)N1CCCC1O3 (configuration not stated) | 0.02 |  | 0.27 |  | 15 | 
25 | O=C1c2cc3c(cc2OCN1CCO)C(=O)N1CCCC1O3 (configuration not stated) | 1.3 |  | 33 |  |  | 
26 | C[C@@H]1CN2C(=O)c3cc4c(cc3O[C@H]2O1)OCO4 | 200 |  |  |  |  | 
27 | C[S+]([O-])CCN1COc2cc3c(cc2C1=O)OC1CCCN1C3=O (configuration not stated) | 0.11 |  | 13 |  | 14 | 
28 | O=C1c2cc3c(cc2OCN1CCc1ccncc1)C(=O)N1CCCC1O3 (configuration not stated) | 0.24 |  | 43 | 15 | 3 | 
29 | CS(=O)(=O)NCCN1COc2cc3c(cc2C1=O)OC1CCCN1C3=O (configuration not stated) | 0.33 |  | 8.4 |  | 10 | 
30 | O=C1c2cc3c(cc2OCN1CCc1ccon1)C(=O)N1CCCC1O3 (configuration not stated) | 0.4 |  | 41 |  | 4 | 
